According to ChEMBL document CHEMBL3588823, “Design, synthesis and biological evaluation of novel 5-oxo-2-thioxoimidazolidine derivatives as potent androgen receptor antagonists” (Eur J Med Chem, 2015):

Experiments:
LNCaP = test: Antiproliferative activity against human LNCAP cells after 3 days; assay type: functional, cell-based
Method in brief: (§1)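 LNCaP cells seeded at 10,000 per well in RPMI 1640 with 10% charcoal-stripped serum and 1% AAS, then held 3 days at 37 °C. Medium was then replaced with serial compound dilutions, either without DHT (agonism mode) or with DHT (antagonism mode).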

Androgen receptor [1] = molecular target: T1, Androgen receptor (Homo sapiens, UniProt P10275); test: Antagonist activity at androgen receptor (unknown origin)
T1 sequence (P10275 whole entry): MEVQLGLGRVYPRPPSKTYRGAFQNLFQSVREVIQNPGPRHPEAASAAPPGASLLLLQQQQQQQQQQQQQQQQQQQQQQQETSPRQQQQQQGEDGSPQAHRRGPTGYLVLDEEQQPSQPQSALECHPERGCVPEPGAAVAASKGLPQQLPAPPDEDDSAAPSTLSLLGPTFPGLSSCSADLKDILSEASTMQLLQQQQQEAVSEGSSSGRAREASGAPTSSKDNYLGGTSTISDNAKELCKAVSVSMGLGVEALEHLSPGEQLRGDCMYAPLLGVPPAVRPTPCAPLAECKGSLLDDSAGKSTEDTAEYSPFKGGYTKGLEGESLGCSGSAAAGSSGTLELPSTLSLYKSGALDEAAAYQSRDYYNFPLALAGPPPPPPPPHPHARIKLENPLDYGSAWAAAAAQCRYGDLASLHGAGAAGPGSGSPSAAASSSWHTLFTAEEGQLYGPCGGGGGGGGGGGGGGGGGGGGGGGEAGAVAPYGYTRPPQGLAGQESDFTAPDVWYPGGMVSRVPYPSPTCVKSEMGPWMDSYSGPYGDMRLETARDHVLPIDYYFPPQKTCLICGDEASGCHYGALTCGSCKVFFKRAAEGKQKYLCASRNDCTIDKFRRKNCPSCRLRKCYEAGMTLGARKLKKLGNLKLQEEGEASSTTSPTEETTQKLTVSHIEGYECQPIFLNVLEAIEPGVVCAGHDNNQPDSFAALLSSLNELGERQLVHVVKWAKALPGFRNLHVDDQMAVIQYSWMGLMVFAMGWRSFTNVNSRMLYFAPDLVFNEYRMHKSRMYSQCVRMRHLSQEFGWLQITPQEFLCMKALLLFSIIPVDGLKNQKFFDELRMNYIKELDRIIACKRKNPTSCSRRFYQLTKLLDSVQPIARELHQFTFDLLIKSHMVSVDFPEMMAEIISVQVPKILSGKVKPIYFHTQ

[2] = Half life in rat at 5 mg/kg, po; assay type: ADME, organism-based; details: in vivo
Method in brief: (§2)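 Rats (n = 3) were given a single 5 mg/kg oral dose in 0.5% HPMC. Blood was taken into EDTA tubes at 15 and 30 min and 1, 2, 4, 8 and 24 h. Plasma was obtained by centrifugation and proteins were precipitated with acetonitrile. Bioavailability was calculated against a 1 mg/kg iv dose.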

[3] = Half life in rat at 1 mg/kg, iv; assay type: ADME, organism-based; details: in vivo
Method in brief: (§3)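 Rats (n = 3) were given a single 1 mg/kg iv dose in 20% hydroxypropyl-β-cyclodextrin. Blood was taken into EDTA tubes at 5, 15 and 30 min and 1, 2, 4, 8 and 24 h. Plasma was obtained by centrifugation and proteins were precipitated with acetonitrile before analysis.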

[4] = Tmax in rat at 5 mg/kg, po; assay type: ADME, organism-based; details: in vivo; method in brief: as §2
[5] = Tmax in rat at 1 mg/kg, iv; assay type: ADME, organism-based; details: in vivo; method in brief: as §3
[6] = Cmax in rat at 5 mg/kg, po; assay type: ADME, organism-based; design: dose 5 mg/kg, route oral; details: in vivo; method in brief: as §2
[7] = Cmax in rat at 1 mg/kg, iv; assay type: ADME, organism-based; design: dose 1 mg/kg, route intravenous; details: in vivo; method in brief: as §3
[8] = AUC (0 to time) in rat at 5 mg/kg, po; assay type: ADME, organism-based; details: in vivo
Method in brief: (§4)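 Rats (n = 3) received a single 5 mg/kg oral dose in 0.5% HPMC. EDTA blood samples were taken at 15 and 30 min and at 1, 2, 4, 8 and 24 h. Plasma was obtained by centrifugation, mixed with acetonitrile:H2O (1:1 v/v) and precipitated with acetonitrile.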

[9] = AUC (0 to time) in rat at 1 mg/kg, iv; assay type: ADME, organism-based; details: in vivo
Method in brief: (§5)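 Rats (n = 3) given a single 1 mg/kg iv dose in 20% HP-b-CD. Blood was drawn into EDTA tubes at 5, 15 and 30 min and at 1, 2, 4, 8 and 24 h. Plasma was separated by centrifugation, mixed with acetonitrile:H2O (1:1 v/v) and protein-precipitated with acetonitrile.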

[10] = AUC (0 to infinity) in rat at 5 mg/kg, po; assay type: ADME, organism-based; design: dose 5 mg/kg, route oral, time infinity; details: in vivo; method in brief: as §4
[11] = AUC (0 to infinity) in rat at 1 mg/kg, iv; assay type: ADME, organism-based; design: dose 1 mg/kg, route intravenous, time infinity; details: in vivo; method in brief: as §5
Rattus norvegicus [12] = test: Volume of distribution in rat at 5 mg/kg, po; assay type: ADME, organism-based; details: in vivo; method in brief: as §2
[13] = Volume of distribution in rat at 1 mg/kg, iv; assay type: ADME, organism-based; details: in vivo; method in brief: as §3
[14] = Clearance in rat at 5 mg/kg, po; assay type: ADME, organism-based; details: in vivo; method in brief: as §2
[15] = (§6) Clearance in rat at 1 mg/kg, iv; assay type: ADME, organism-based; details: in vivo; method in brief: as §3
[16] = MRT (last) in rat at 5 mg/kg, po; assay type: ADME, organism-based; details: in vivo; method in brief: as §2
[17] = MRT (last) in rat at 1 mg/kg, iv; assay type: ADME, organism-based; details: in vivo; method in brief: as §3
[18] = MRT (INF) in rat at 5 mg/kg, po; assay type: ADME, organism-based; details: in vivo; method in brief: as §2
[19] = (§7) MRT (INF) in rat at 1 mg/kg, iv; assay type: ADME, organism-based; details: in vivo; method in brief: as §3
[20] = Oral bioavailability in rat at 5 mg/kg; assay type: ADME, organism-based; details: in vivo; method in brief: as §2
Androgen receptor [21] = molecular target: T1, Androgen receptor; test: Partial agonist activity at androgen receptor (unknown origin); method in brief: as §1
Rattus norvegicus [22] = test: as §6; assay type: ADME, organism-based; details: in vivo; method in brief: as §3
Rattus norvegicus [23] = test: as §7; assay type: ADME, organism-based; details: in vivo; method in brief: as §3
Rattus norvegicus [24] = test: Volume of distribution at steady state in rat at 5 mg/kg, po; assay type: ADME, organism-based; details: in vivo; method in brief: as §2
Rattus norvegicus [25] = test: Volume of distribution at steady state in rat at 1 mg/kg, iv; assay type: ADME, organism-based; details: in vivo; method in brief: as §3
[26] = Homo sapiens, LNCaP, 72 h, read-out: IC50

CNC(=O)c1ccc(N2C(=S)N(c3ccc(C#N)c(C(F)(F)F)c3)C(=O)C23CCN(C)CC3)cc1F
IC50 (LNCaP; [26]): > 10000 nM

N#Cc1ccc(N2C(=O)[C@]3(CCOC3)N(c3ccc(C(=O)O)c(F)c3)C2=S)cc1C(F)(F)F
IC50 (LNCaP; lncap): Not Active
Ki (Androgen receptor [1]): Not Active
half-life [2]: 240 min
half-life [3]: 198 min
Tmax [4]: 0.42 h
Tmax [5]: 4.98 min
Cmax [6]: 231 ng/mL
Cmax [7]: 1180 ng/mL
AUC [8]: 716 ng·h/mL
AUC [9]: 497 ng·h/mL
AUC(0-inf) [10]: 743 ng·h/mL
AUC(0-inf) [11]: 509 ng·h/mL
Vd (Rattus norvegicus [12]): 38.4 L/kg
Vd [13]: 8 L/kg
CL/F [14]: 117 mL/min/kg
clearance [15]: 33.3 mL/min/kg
MRT last [16]: 3.5 h
MRT last [17]: 0.5 h
MRT inf [18]: 4.2 h
MRT inf [19]: 48 min
bioavailability [20]: 29%

CNC(=O)c1ccc(N2C(=S)N(c3ccc(C#N)c(C(F)(F)F)c3)C(=O)C2C)cc1F (racemic)
IC50 (LNCaP; [26]): 944 nM
Ki (Androgen receptor [21]): 257 nM

CNC(=O)c1ccc(N2C(=S)N(c3ccc(C#N)c(C(F)(F)F)c3)C(=O)[C@]2(C)COC)cc1F
IC50 (LNCaP; [26]): 3170 nM
Ki (Androgen receptor [1]): 798 nM

CNC(=O)c1ccc(N2CC(=O)N(c3ccc(C#N)c(C(F)(F)F)c3)C2=S)cc1F
IC50 (LNCaP; [26]): > 10000 nM

CNC(=O)c1ccc(N2C(=S)N(c3ccc(C#N)c(C(F)(F)F)c3)C(=O)C23CCOC3)cc1F (racemic)
IC50 (LNCaP; [26]): 196 nM
Ki (Androgen receptor [1]): 33.8 nM

CNC(=O)c1ccc(N2C(=S)N(c3ccc(C#N)c(C(F)(F)F)c3)C(=O)[C@@H]2C)cc1F
IC50 (LNCaP; [26]): 398 nM
Ki (Androgen receptor [21]): 95.3 nM

CNC(=O)c1ccc(N2CCC(=O)N(c3ccc(C#N)c(C(F)(F)F)c3)C2=S)cc1F
IC50 (LNCaP; [26]): 3010 nM
Ki (Androgen receptor [1]): 576 nM

CNC(=O)c1ccc(N2C(=S)N(c3ccc(C#N)c(C(F)(F)F)c3)C(=O)C2(C)CC(=O)O)cc1F (racemic)
IC50 (LNCaP; lncap): Not Active
Ki (Androgen receptor [1]): Not Active

CNC(=O)c1ccc(N2C(=S)N(c3ccc(C#N)c(C(F)(F)F)c3)C(=O)C2(COC)COC)cc1F
IC50 (LNCaP; [26]): 3370 nM
Ki (Androgen receptor [1]): 585 nM

CNC(=O)c1ccc(N2C(=S)N(c3cnc(C#N)c(C(F)(F)F)c3)C(=O)C23CCC3)cc1F [APALUTAMIDE]
IC50 (LNCaP; [26]): 174 nM

CNC(=O)c1ccc(N2C(=S)N(c3ccc(C#N)c(C(F)(F)F)c3)C(=O)C23CN(C(c2ccccc2)c2ccccc2)C3)cc1F
IC50 (LNCaP; lncap): Not Active
Ki (Androgen receptor [1]): Not Active

COC(=O)c1ccc(N2C(=S)N(c3ccc(C#N)c(C(F)(F)F)c3)C(=O)[C@]23CCOC3)cc1F
IC50 (LNCaP; [26]): 59 nM
Ki (Androgen receptor [1]): 11.9 nM
half-life [2]: 258 min
half-life [3]: 1030 min
Tmax [4]: 1.67 h
Tmax [5]: 4.98 min
Cmax [6]: 104 ng/mL
Cmax [7]: 518 ng/mL
AUC [8]: 570 ng·h/mL
AUC [9]: 599 ng·h/mL
AUC(0-inf) [10]: 576 ng·h/mL
AUC(0-inf) [11]: 712 ng·h/mL
Vd (Rattus norvegicus [12]): 53 L/kg
Vd [13]: 46 L/kg
CL/F [14]: 147 mL/min/kg
CL (Rattus norvegicus [22]): 1.7 L/h/kg
MRT last [16]: 4.6 h
MRT last [17]: 4.3 h
MRT inf [18]: 5 h
MRT (Rattus norvegicus [23]): 12.8 h
Vdss (Rattus norvegicus [24]): 2 L/kg
Vdss (Rattus norvegicus [25]): 1.6 L/kg
bioavailability [20]: 19%
